From PubChem BioAssay AID504383 (The Scripps Research Institute Molecular Screening Center, 2011)
The whole screen tested about 2,500 compounds, of which about 1,200 (48%) were called active. So high a share suggests a set chosen from earlier hits. This is one part of the list. Unmarked numbers belong to inactive results.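 How the source made its calls: active means mean activation above the low control average plus 3 SD, as set in the primary screen (cut at about 12% in these data); inactive means the rest.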

Biological target: Troponin I, cardiac muscle (Homo sapiens) + Troponin T, cardiac muscle (Homo sapiens) + Troponin C, slow skeletal and cardiac muscles (Homo sapiens) (UniProt P19429+P45379+P63316)
Assay: cardiac RTF calcium sensitivity activators, confirmation, biochemical, IANBD-TnC fluorescence, triplicate (AID 504383);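 further: 0% = DMSO at 0.472 mM calcium and 100% = DMSO at 2.9 mM calcium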
Conditions: IANBD-labeled cardiac RTF, Ca2+ sensitivity fluorescence; at 7.2 µM; hits give high values; scaled from EC20 to saturating calcium; tested at EC20 calcium, 0.472 mM
Outline: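 Assay system: labelled regulated thin filament protein complex; schedule: 15 min compound incubation with filaments at 25 °C; benchmarks: low control EC20 calcium, high control EC100 calcium; reagent: Ca2+ 0.472 mM, EC20 level; doses: one dose, 7.2 µM nominal; evaluation: fluorescence gain scaled between EC20 and EC100 calcium controls; signal: filament fluorescence intensity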

Compound | activation
Cc1ccccc1N=Cc1cc2c(cc1O)OC(N)=C(C#N)C2c1ccccc1 (configuration not stated) | 15.4% (active)
CCOC(=O)c1c(-c2ccccc2)csc1NC(=O)/C(C#N)=C\c1ccc(O)c(OC)c1 | 11.3%
C=CCN1C(=O)c2ccccc2NC1c1cc(Br)cs1 (configuration not stated) | 53.6% (active)
Cc1cc(=O)oc2c3c(cc(OCC(=O)NCc4ccccn4)c12)OC(C)(C)CC3 | 2.15%
COc1ccc2[nH]c(C(=O)N3CCC(Cc4ccccc4)CC3)cc2c1 | 13.6% (active)
COc1ccc(N(CC(=O)Nc2ccccc2C(=O)NCC(C)C)S(C)(=O)=O)cc1 | 4.96%
CCN(CC)c1ccc(C=C2SC(=S)NC2=O)cc1 | 57.9% (active)
COc1ccc(C(=O)Nn2cnc3scc(-c4cccs4)c3c2=O)c(O)c1 | 29.8% (active)
NC(=O)c1c[nH]c2ccccc12 | 717% (active)
O=C(CSc1nnc(COc2ccccc2)o1)N1CCN(c2ccccc2)CC1 | 55.2% (active)
COc1ccc(/C=N/Nc2ncc(C(F)(F)F)cc2Cl)cc1OC | -2.64%
CCOC(=O)CCc1c(C)nc(-n2[nH]c(C)c(CCO)c2=O)[nH]c1=O | 6.36%
C=C1CCN([C@@H](Cc2ccccc2)C(=O)O)S(=O)(=O)c2ccccc21 | 15.6% (active)
NC(=O)C1CCN(c2ccc3c(c2)S(=O)(=O)c2ccccc2C3=O)CC1 | 5.74%
C=CCNC(=O)c1cccc2c1C(=O)c1ccc(N3CCCC3)cc1S2(=O)=O | 6.98%
O=C(c1ccccc1)c1ccncc1 | 5.78%
O=C(/C=C/c1cn(CC(O)CN2CCCCCC2)c2ccccc12)c1cccs1 (configuration not stated) | 13.4% (active)
CCOc1cc(/C=C(\C#N)c2nc(-c3cccs3)c(NC(C)=O)s2)ccc1O | 0.64%
Cn1cccc1/C=C1\SC(=S)N(CC(=O)O)C1=O | 14.1% (active)

Compound | activation
OCCN(CCO)c1nc(N2CCCCC2)c2nc(N(CCO)CCO)nc(N3CCCCC3)c2n1 | 7.69%
COC(=O)c1ccc(NC(=O)c2cccc(OC)c2)cc1 | 14.2% (active)
Cc1ccc(S(=O)(=O)N2CCN(c3ncccn3)CC2)cc1C | 4.74%
CN(C)c1ccc(/C=C/c2nc3ccccc3c(=O)[nH]2)cc1 | 9.5%
C=CCn1c(C)c(/C=C/c2cc[n+](C)cc2)c2ccccc21 | 38.7% (active)
Cc1cc(C)n(C2CCCCC2OC(=O)CCc2ccccc2)n1 (configuration not stated) | 35.8% (active)
CCOC(=O)/C(=C/C1=CC(=C/N(C)C)/C(=O)O1)C(C)=O | 87.4% (active)
O=C1/C(=C/c2cccs2)N=C(c2cccs2)N1Nc1ccccc1 | 18.7% (active)
CS(=O)(=O)N(CC(=O)NCCSCc1ccccc1)c1ccccc1 | 7.88%
CC(=O)C1=C(C)N(Cc2ccccc2)C(=O)N[C@@H]1c1cccc(C(F)(F)F)c1 | 8.59%
CC1CC1c1ccc(/C=C(\C#N)C(=O)Nc2cccc(Cl)c2Cl)o1 (configuration not stated) | 22.5% (active)
O=C(O)c1ccc(-n2c(/C=C/c3cccc([N+](=O)[O-])c3)nc3ccccc3c2=O)cc1 | 15.1% (active)
Cc1ccc(/C=C/C(=O)Nc2cccc3cccnc23)o1 | 20.6% (active)
Cc1ccc(N=Cc2sc(O)c3ccccc23)cc1 | 7.98%
O=C1NC(=S)S/C1=C/c1ccc(N2CCOCC2)o1 | 18.5% (active)
O=C1c2ccccc2-c2c1cccc2C(=O)N1CCCCCC1 | 9.57%
COC(=O)c1cc(-c2cccc(OC)c2)n[nH]1 | 16.6% (active)
CCOC(=O)CNc1ccc2c(c1)OCO2 | 15.4% (active)
O=C(O)c1ccccc1-c1ccc(/C=C/c2cc(C(F)(F)F)[nH]c(=O)n2)o1 | 8.85%

Compound | activation
N=C1/C(=C\c2coc3ccc(O)cc3c2=O)C(=O)N=C2SC=CN12 | 5.99%
CCOc1cc2c(cc1/C=C/c1noc(C)c1[N+](=O)[O-])OC(C)C2 (configuration not stated) | 330% (active)
COc1ccc(C)cc1Nc1n[n+](-c2ccccc2)c(-c2cc([N+](=O)[O-])cc(OC)c2O)s1 | 5.27%
CC1CN(c2ccc(NS(=O)(=O)c3ccccc3)cc2C(=O)O)CC(C)O1 (configuration not stated) | 98.7% (active)
CCCCOc1ccc(C2OC34CCCCC3C(C#N)(C#N)C2(C#N)C(=N)O4)cc1 (configuration not stated) | 6.95%
Cc1ccc(-n2c(C)cc(C(=O)COC(=O)c3ccc[nH]c3=O)c2C)cc1 | 6.02%
Cc1occc1C(=O)Nc1cccc([N+](=O)[O-])c1 | 30.8% (active)
CCN1CCc2c(sc(NC(=O)Nc3ccc(Cl)c(Cl)c3)c2C(N)=O)C1 | -0.7%
COc1ccc(N=Cc2sc(O)c3ccccc23)cc1 | 152% (active)
CCN(CC)c1ccc2c(Cl)c(Br)c(=O)oc2c1 | 8.56%
Cc1ccsc1C1NC(=O)c2c(sc3c2CCN(C)C3)N1 (configuration not stated) | 63.1% (active)
CCc1ccc2c(c1)C(NC(C)=O)C(=O)N2CC (configuration not stated) | 6.29%
COC(=O)[C@@H]1C[C@@]2(O)[C@H](O)[C@H](O)[C@H](O)C[C@H]2N1C/C=C/c1ccccc1 | 6.57%
COc1ccc(-n2c(O)c(/C=N/NS(=O)(=O)c3cccc([N+](=O)[O-])c3)c3ccccc3c2=O)cc1OC | 9.84%
O=C(O)CCNc1cc(N2CCN(C(=O)c3ccco3)CC2)c2noc3c2c1C(=O)c1ccccc1-3 | 3.54%
CN(C)c1ccc(/C=C2\SC(=O)N(CC(O)Cn3c4ccccc4c4ccccc43)C2=O)cc1 (configuration not stated) | 14.3% (active)
Cc1cc(C)nc(SCCCNCc2ccc(Br)cc2)n1 | 9.74%
CN(C)c1ccc(/C=C2\SC(=S)N(Nc3ncc(C(F)(F)F)cc3Cl)C2=O)cc1 | 7.16%
CN(/N=C/c1ccc(O)cc1O)c1ncc(C(F)(F)F)cc1Cl | 6.15%
